According to ChEMBL document CHEMBL1139054, “Indanylacetic acid derivatives carrying aryl-pyridyl and aryl-pyrimidinyl tail groups--new classes of PPAR gamma/delta and PPAR alpha/gamma/delta agonists” (Bioorg Med Chem Lett, 2007):
Active and inactive are the calls of the source. The calls are words filed in the database; no cut-off is given here.

Legend:
[1] = target: T1, Peroxisome proliferator-activated receptor delta (Homo sapiens, UniProt Q03181); assay: Agonist activity at human PPARdelta by FRET assay; assay type: functional
T1 sequence (Q03181 whole entry): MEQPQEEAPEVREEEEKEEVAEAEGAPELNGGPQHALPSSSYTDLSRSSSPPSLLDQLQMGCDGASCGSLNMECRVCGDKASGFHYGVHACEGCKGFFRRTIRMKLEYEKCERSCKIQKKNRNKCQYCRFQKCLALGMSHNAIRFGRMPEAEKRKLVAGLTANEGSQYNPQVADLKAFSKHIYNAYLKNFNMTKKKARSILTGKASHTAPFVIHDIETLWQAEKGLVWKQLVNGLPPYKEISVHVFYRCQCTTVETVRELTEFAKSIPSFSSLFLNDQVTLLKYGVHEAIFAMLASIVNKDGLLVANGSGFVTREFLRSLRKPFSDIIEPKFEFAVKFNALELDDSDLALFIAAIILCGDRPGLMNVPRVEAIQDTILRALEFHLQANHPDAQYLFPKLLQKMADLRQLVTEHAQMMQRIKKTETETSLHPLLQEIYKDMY

[2] = target: T2, Peroxisome proliferator-activated receptor gamma (Mus musculus, UniProt P37238); assay: Agonist activity at PPARgamma in mouse 3T3-L1 cells by IRBA; assay type: functional, cell-based
T2 sequence (P37238 whole entry): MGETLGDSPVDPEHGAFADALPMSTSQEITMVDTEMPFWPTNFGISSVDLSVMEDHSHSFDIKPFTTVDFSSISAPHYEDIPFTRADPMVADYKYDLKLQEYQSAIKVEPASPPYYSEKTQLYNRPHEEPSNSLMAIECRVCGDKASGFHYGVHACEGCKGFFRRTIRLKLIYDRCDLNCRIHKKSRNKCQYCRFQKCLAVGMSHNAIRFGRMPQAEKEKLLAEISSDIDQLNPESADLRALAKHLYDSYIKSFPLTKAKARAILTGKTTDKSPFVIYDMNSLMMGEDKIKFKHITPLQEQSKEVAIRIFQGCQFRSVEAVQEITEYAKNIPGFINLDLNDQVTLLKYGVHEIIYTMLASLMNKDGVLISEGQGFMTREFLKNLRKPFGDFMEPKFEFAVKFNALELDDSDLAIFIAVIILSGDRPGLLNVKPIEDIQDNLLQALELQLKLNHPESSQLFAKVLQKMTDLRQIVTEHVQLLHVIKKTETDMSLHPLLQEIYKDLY

[3] = target: T3, Peroxisome proliferator-activated receptor alpha (Homo sapiens, UniProt Q07869); assay: Agonist activity at human PPARalpha by FRET assay; assay type: functional
T3 sequence (Q07869 whole entry): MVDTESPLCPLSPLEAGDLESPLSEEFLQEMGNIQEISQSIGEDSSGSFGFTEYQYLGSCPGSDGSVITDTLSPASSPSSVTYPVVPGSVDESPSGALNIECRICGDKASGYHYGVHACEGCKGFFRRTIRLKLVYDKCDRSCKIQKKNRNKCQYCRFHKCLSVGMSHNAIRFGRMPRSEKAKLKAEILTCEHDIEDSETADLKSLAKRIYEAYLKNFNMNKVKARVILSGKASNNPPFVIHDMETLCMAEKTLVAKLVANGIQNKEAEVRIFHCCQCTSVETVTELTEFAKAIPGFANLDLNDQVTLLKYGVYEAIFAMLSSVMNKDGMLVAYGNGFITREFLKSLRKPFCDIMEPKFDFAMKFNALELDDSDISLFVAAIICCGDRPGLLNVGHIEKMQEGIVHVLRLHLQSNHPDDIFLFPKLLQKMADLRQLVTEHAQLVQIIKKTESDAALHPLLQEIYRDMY
How it was run: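 Human PPARα ligand-binding domain (GST-tagged) incubated with compound, europium-labeled anti-GST antibody, biotinylated coactivator-binding peptide and streptavidin-APC. FRET read at excitation 340 nm, emission 615 and […]. Means of at least two experiments.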

[4] = target: T4, Peroxisome proliferator-activated receptor delta (Mus musculus, UniProt P35396); assay: Activity at mouse PPARdelta expressed in CV1 cells by GAL4 transactivation assay; assay type: cell-based, CV-1
T4 sequence (P35396 whole entry): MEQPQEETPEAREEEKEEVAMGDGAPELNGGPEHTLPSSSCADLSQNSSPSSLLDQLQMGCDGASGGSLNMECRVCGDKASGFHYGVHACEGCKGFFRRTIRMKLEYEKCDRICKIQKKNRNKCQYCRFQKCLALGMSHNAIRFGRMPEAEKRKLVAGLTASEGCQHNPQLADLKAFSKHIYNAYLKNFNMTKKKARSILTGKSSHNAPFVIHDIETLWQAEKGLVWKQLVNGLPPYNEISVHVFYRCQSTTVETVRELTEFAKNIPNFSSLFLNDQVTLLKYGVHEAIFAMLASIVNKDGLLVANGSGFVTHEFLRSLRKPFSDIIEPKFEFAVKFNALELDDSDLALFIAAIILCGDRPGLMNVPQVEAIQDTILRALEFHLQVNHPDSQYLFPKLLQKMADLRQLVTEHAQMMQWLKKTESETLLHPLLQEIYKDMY
How it was run: (§1)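 GAL4 transactivation in CV-1 cells (2.8 × 10⁴ per well, grown overnight in 10% FBS medium). Cells transiently transfected (Lipofectamine/Plus) with Gal4/PPAR-LBD fusion, UAS/firefly luciferase and Renilla luciferase plasmids. After overnight culture in charcoal/dextran-treated 10% FBS medium, compound added for 24 h. Dual luciferase read-out; EC50 from dose–response curve; means of at least two experiments.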

[5] = target: T1, Peroxisome proliferator-activated receptor delta; assay: Activity at human PPARdelta expressed in CV1 cells by GAL4 transactivation assay; assay type: cell-based, CV-1; how it was run: as §1
[6] = target: T5, Peroxisome proliferator-activated receptor alpha (Mus musculus, UniProt P23204); assay: Activity at mouse PPARalpha expressed in CV1 cells by GAL4 transactivation assay; assay type: cell-based, CV-1; how it was run: as §1
T5 sequence (P23204 whole entry): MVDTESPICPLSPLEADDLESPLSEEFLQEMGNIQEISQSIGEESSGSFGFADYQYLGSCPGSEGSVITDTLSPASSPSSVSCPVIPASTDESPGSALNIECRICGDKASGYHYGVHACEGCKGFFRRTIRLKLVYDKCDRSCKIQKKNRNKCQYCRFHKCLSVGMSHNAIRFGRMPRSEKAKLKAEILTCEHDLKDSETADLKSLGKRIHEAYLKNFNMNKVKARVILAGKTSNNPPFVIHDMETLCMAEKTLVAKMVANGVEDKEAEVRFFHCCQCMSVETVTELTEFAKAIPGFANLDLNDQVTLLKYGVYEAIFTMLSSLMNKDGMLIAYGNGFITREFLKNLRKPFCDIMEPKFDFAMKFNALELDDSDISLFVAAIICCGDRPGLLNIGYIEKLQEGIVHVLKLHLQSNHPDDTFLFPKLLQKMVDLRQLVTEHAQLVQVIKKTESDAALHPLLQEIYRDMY

[7] = target: T3, Peroxisome proliferator-activated receptor alpha; assay: Activity at human PPARalpha expressed in CV1 cells by GAL4 transactivation assay; assay type: cell-based, CV-1; how it was run: as §1
[8] = Bioavailability in rat at 3 mg/kg, po; assay type: ADME, organism-based; conditions: in vivo
Mus musculus [9] = assay: Reduction of plasma glucose level in orally dosed db/db mouse after 7 days; assay type: functional; conditions: po, 168 h
How it was run: (§2)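 Female db/db mice grouped by equal mean plasma glucose, then given compound orally once daily for 7 days in 0.5% methylcellulose in water; fed ad libitum. Plasma glucose measured about 24 h after the last dose. Percent change from drug = ((Tf/Ti)/(Vf/Vi) − 1) × 100, correcting for vehicle-group change.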

[10] = Half life in rat at 3 mg/kg, po; assay type: ADME, organism-based; set-up: dose 3 mg/kg, route oral; conditions: in vivo
Rattus norvegicus [11] = assay: AUC in rat at 3 mg/kg, po; assay type: ADME, organism-based, Plasma; set-up: dose 3 mg/kg, route oral; conditions: in vivo
Rattus norvegicus [12] = assay: Reduction of glucose level in Zucker fa/fa rat at 10 mg/kg after 10 days; assay type: functional, organism-based; set-up: dose 10 mg/kg
Mus musculus [13] = assay: Increase in HDL-cholesterol level in hApoA1 mouse at 30 mg/kg, po after 10 days
Mus musculus [14] = assay: Reduction of plasma glucose level in db/db mouse at 10 mg/kg, po after 7 days; assay type: functional, organism-based; set-up: dose 10 mg/kg; how it was run: as §2
Mus musculus [15] = assay: Reduction of triglycerides level in hApoA1 mouse at 30 mg/kg, po after 10 days; set-up: scale not given: the % may be the effect or the level left
[16] = Cmax in rat at 3 mg/kg, po and 3 mg/kg, iv; assay type: ADME, organism-based; conditions: in vivo

Row | EC50 [1] [nM] | EC50 [2] [nM] | EC50 [3] [nM] | SMILES | also measured
1 | 24 | 678 | 6610 | Cc1cnc(-c2ccccc2)nc1N(C)CCCOc1ccc2c(c1)CC[C@H]2CC(=O)O | –
2 | 41 | 670 | 4390 | Cc1cccc(-c2ncc(C)c(N(C)CCCOc3ccc4c(c3)CC[C@H]4CC(=O)O)n2)c1 | –
3 | 23 | 582 | 2370 | Cc1cnc(-c2cccc(Cl)c2)nc1N(C)CCCOc1ccc2c(c1)CC[C@H]2CC(=O)O | –
4 | 7 | 860 | 2120 | Cc1cnc(-c2ccc(F)cc2)nc1N(C)CCCOc1ccc2c(c1)CC[C@H]2CC(=O)O | –
5 | 58 | 161 | 3090 | CCOc1ccc(-c2ncc(C)c(N(C)CCCOc3ccc4c(c3)CC[C@H]4CC(=O)O)n2)cc1 | –
6 | 7 | 2800 | 1130 | Cc1cnc(-c2ccc(Cl)cc2)nc1N(C)CCCOc1ccc2c(c1)CC[C@H]2CC(=O)O | –
7 | 83 | 237 | 6550 | CC(=O)c1ccc(-c2ncc(C)c(N(C)CCCOc3ccc4c(c3)CC[C@H]4CC(=O)O)n2)cc1 | –
8 | 12 | 7010 | 1390 | COc1ccc(-c2ncc(C)c(N(C)CCCOc3ccc4c(c3)CC[C@H]4CC(=O)O)n2)cc1 | –
9 | 25 | 800 | 565 | CCc1ccc(-c2nccc(N(C)CCCOc3ccc4c(c3)CC[C@H]4CC(=O)O)n2)cc1 | –
10 | 7 | 6930 | 3540 | CCOc1cccc(-c2ncc(C)c(N(C)CCCOc3ccc4c(c3)CC[C@H]4CC(=O)O)n2)c1 | –
11 | 11 | 600 | 920 | CCc1ccc(-c2nc(C)cc(N(C)CCCOc3ccc4c(c3)CC[C@H]4CC(=O)O)n2)cc1 | –
12 | 9 | 780 | 1150 | Cc1ccc(-c2ncc(C)c(N(C)CCCOc3ccc4c(c3)CC[C@H]4CC(=O)O)n2)cc1 | –
13 | 3 | 264 | 421 | CCc1csc(-c2ccc(OCCCOc3ccc4c(c3)CC[C@H]4CC(=O)O)nc2)n1 | –
14 | 28 | 156 | 641 | Cc1cnc(-c2ccc(C(C)(C)C)cc2)nc1N(C)CCCOc1ccc2c(c1)CC[C@H]2CC(=O)O | –
15 | 5 | 511 | 6780 | Cc1nc(-c2ccc(OCCCOc3ccc4c(c3)CC[C@H]4CC(=O)O)nc2)sc1C | –
16 | 16 | 360 | 425 | CCc1ccc(-c2ncc(F)c(N(C)CCCOc3ccc4c(c3)CC[C@H]4CC(=O)O)n2)cc1 | –
17 | 10 | 145 | 200 | CCc1ccc(-c2ncc(C)c(N(C)CCCOc3ccc4c(c3)CC[C@H]4CC(=O)O)n2)cc1 | IC50 [4]: 370 nM; IC50 [5]: 30 nM; IC50 [6]: 670 nM; IC50 [7]: 175 nM

Row | SMILES | EC50 [1] [nM] | EC50 [2] [nM] | EC50 [3] [nM] | also measured
18 | CCOc1csc(-c2ccc(OCCCOc3ccc4c(c3)CC[C@H]4CC(=O)O)nc2)n1 | 3 | 411 | 807 | –
19 | Cc1cnc(-c2ccc(C(C)C)cc2)nc1N(C)CCCOc1ccc2c(c1)CC[C@H]2CC(=O)O | 34 | 29 | 990 | IC50 [4]: 610 nM; IC50 [5]: 49 nM; IC50 [6]: 2530 nM; IC50 [7]: 237 nM
20 | CCc1ccc(-c2ncc(CC)c(N(C)CCCOc3ccc4c(c3)CC[C@H]4CC(=O)O)n2)cc1 | 2 | 950 | 120 | –
21 | CC(=O)c1sc(-c2ccc(OCCCOc3ccc4c(c3)CC[C@H]4CC(=O)O)nc2)nc1C | 9 | 35 | 1390 | IC50 [4]: 1390 nM; bioavailability [8]: 48%; ED50 (Mus musculus [9]): 6.7 mg/kg; half-life [10]: 5 h; IC50 [5]: 56 nM; AUC (Rattus norvegicus [11]): 26 µM·h; IC50 [7]: > 6000 nM; Activity (Rattus norvegicus [12]): Active; Activity (Mus musculus [13]): 22%; Activity (Mus musculus [14]): Active; Activity (Mus musculus [15]): -32%; Cmax [16]: 2800 nM
